This note sets out measurements from ChEMBL document CHEMBL4706624, “Synthesis and evaluation of new quinazoline-benzimidazole hybrids as potent anti-microbial agents against multidrug resistant Staphylococcus aureus and Mycobacterium tuberculosis” (Eur J Med Chem, 2021).

Holding throughout (assay type): functional
The test system of one assay is Staphylococcus aureus. Nature of the assay: Antibacterial activity against Staphylococcus aureus ATCC 29213 measured after 16 to 18 hrs. Particulars: time 16-18 hrs. In short, it runs like this: (§1)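 Broth microdilution MIC. Strains grown on MHA; a single colony was grown overnight in CA-MHB at 37 °C with shaking for 18–24 h. Cultures were diluted by OD600 to ~10⁶ cfu/mL and exposed to compound at […]. Plates were incubated at 37 °C for 16-18 h. MIC = lowest concentration with no visible growth. Levofloxacin was the reference. Three independent runs, each in duplicate.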

Assay [1] deals with Mycobacterium tuberculosis. Kind of assay: Antitubercular activity against Mycobacterium tuberculosis H37Rv ATCC 27294 measured after 7 days by broth microdilution method. The conditions noted are these: H37Rv ATCC 27294, 168 h, time 7 day. In short, it runs like this:
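H37Rv in Middlebrook 7H9 with 10% ADC, 0.2% glycerol, 0.05% Tween-80. Inoculum ~10⁶ cfu/mL set by OD600. Twofold serial dilutions, 0.0064–0.00005 g/100 mL. Incubated at 37 °C for 7 days, then Presto blue resazurin read-out. MIC = lowest concentration inhibiting visible growth. Triplicate runs, each in duplicate.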
(Dilution methods test growth across graded concentrations, often in twofold steps.)

Assay [2] has as its system Mycobacteroides abscessus. Nature of the assay: Antimycobacterial activity against Mycobacterium abscessus ATCC 19977 by broth microdilution method. In short, it runs like this: (§2)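 Broth microdilution MIC in Middlebrook 7H9 with 10% ADC-Tween-80 (BSA, dextrose, 0.2% glycerol, 0.05% Tween-80). Inoculum ~10⁶ cfu/mL set by OD600. Compounds were twofold serially diluted, 0.0064–0.00005 g/100 mL (DMSO stocks). Presto blue resazurin dye was used as read-out. MIC = lowest concentration inhibiting visible growth. Triplicate runs, each in duplicate.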

A further assay concerns Acinetobacter baumannii. Nature of the assay: Antibacterial activity against Acinetobacter baumannii BAA1605 measured after 16 to 18 hrs. The conditions noted are these: time 16-18 hrs. In short, it runs like this: as §1
A further assay deals with Escherichia coli. Nature of the assay: Antibacterial activity against Escherichia coli ATCC 25922 measured after 16 to 18 hrs. The conditions noted are these: time 16-18 hrs. In short, it runs like this:
as §1

For a further assay, the system named is Mycobacteroides chelonae. Kind of assay: Antimycobacterial activity against Mycobacterium chelonae ATCC 35752 by broth microdilution method. The procedure, abridged:
as §2

A further assay deals with Klebsiella pneumoniae. Kind of assay: Antibacterial activity against Klebsiella pneumoniae BAA-1705 measured after 16 to 18 hrs. The conditions noted are these: ATCC BAA-1705, time 16-18 hrs. The procedure, abridged: as §1
Assay [3] deals with Mycolicibacterium fortuitum. Kind of assay: Antimycobacterial activity against Mycobacterium fortuitum ATCC 6841 by broth microdilution method. The procedure, abridged: as §2
The subject of the next assay is Pseudomonas aeruginosa. Kind of assay: Antibacterial activity against Pseudomonas aeruginosa ATCC 27853 measured after 16 to 18 hrs. The conditions noted are these: time 16-18 hrs. In short, it runs like this: as §1

The structures appear in SMILES notation. ≈ marks a conversion by molar mass, not a printed value. Some results are limits rather than exact numbers.

On to `N#Cc1ccc(/C=C/c2nc3ccccc3c(=O)n2-c2ccc(C(=O)O)c(O)c2)cc1`, for which the MIC with Staphylococcus aureus is 0.03 µg/mL (≈ 0.0733 µM); in assay [1], 64 µg/mL (≈ 156 µM).
With `FC(F)(F)c1nc2ccc(Nc3nc(-c4cccs4)nc4ccccc34)cc2[nH]1`, the MIC in [2] was above 64 µg/mL; against Acinetobacter baumannii, above 64 µg/mL; against Escherichia coli, above 64 µg/mL; with Staphylococcus aureus, 64 µg/mL (≈ 156 µM); against Mycobacteroides chelonae, above 64 µg/mL; against Klebsiella pneumoniae, above 64 µg/mL. In addition, the results for the MIC (in [1]; in assay [3]; in the assay on Pseudomonas aeruginosa) were 64 µg/mL (≈ 156 µM), above 64 µg/mL and above 64 µg/mL, respectively.
For the molecule `O=C(Nc1ccc2nc(-c3ccc4ccccc4c3)[nH]c2c1)c1ccc(Nc2nc(-c3ccccc3)nc3ccccc23)cc1`, the MIC (in assay [2]; in the assay with Acinetobacter baumannii; with Escherichia coli; against Staphylococcus aureus; in the assay on Mycobacteroides chelonae; in the assay with Klebsiella pneumoniae) was above 64 µg/mL each time. Besides, the MIC in assay [1] is 64 µg/mL (≈ 110 µM); in [3], above 64 µg/mL; in the assay with Pseudomonas aeruginosa, above 64 µg/mL.
In the case of `O=C(Nc1ccc2nc(C(F)(F)F)[nH]c2c1)c1ccc(Nc2nc(-c3ccccc3)nc3ccccc23)cc1`, the MIC was above 64 µg/mL in assay [2]; above 64 µg/mL against Acinetobacter baumannii; above 64 µg/mL against Escherichia coli; 32 µg/mL (≈ 61 µM) with Staphylococcus aureus; above 64 µg/mL against Mycobacteroides chelonae; above 64 µg/mL in the assay on Klebsiella pneumoniae. For the same molecule, the minimal inhibitory concentration (MIC) in assay [1] was 64 µg/mL (≈ 122 µM); in assay [3] it was above 64 µg/mL; in the assay on Pseudomonas aeruginosa, above 64 µg/mL.
On to `Clc1ccc(-c2nc(Nc3ccc(-c4nc5cc(Cl)ccc5[nH]4)cc3)c3ccccc3n2)cc1`, for which the MIC against Acinetobacter baumannii, in the assay with Escherichia coli, with Staphylococcus aureus, in the assay with Klebsiella pneumoniae and against Pseudomonas aeruginosa was above 64 µg/mL throughout.
On to `O=C(Nc1ccc2nc(-c3ccc(Br)cc3F)[nH]c2c1)c1ccc(Nc2nc(-c3ccccc3)nc3ccccc23)cc1`, for which the minimum inhibitory concentration (MIC) was above 64 µg/mL in assay [2]; above 64 µg/mL against Acinetobacter baumannii; above 64 µg/mL in the assay on Escherichia coli; 64 µg/mL (≈ 102 µM) against Staphylococcus aureus; above 64 µg/mL with Mycobacteroides chelonae; above 64 µg/mL against Klebsiella pneumoniae. The MIC (in assay [1]; in assay [3]; against Pseudomonas aeruginosa) was above 64 µg/mL in each case.
As to `Brc1ccc2[nH]c(-c3ccc(Nc4nc(-c5ccccc5)nc5ccccc45)cc3)nc2c1`, the MIC against Acinetobacter baumannii, against Escherichia coli, with Staphylococcus aureus, with Klebsiella pneumoniae and with Pseudomonas aeruginosa was above 64 µg/mL each time.
`O=C(Nc1ccc(Nc2nc(-c3ccccc3)nc3ccccc23)cc1)c1cc(Br)ccc1Cl` registered a minimal inhibitory concentration (MIC) in assay [1] of 4 µg/mL (≈ 7.55 µM).
In assay [1], `CC[C@@H](CO)NCCN[C@@H](CC)CO` [ETHAMBUTOL] had an MIC of 1 µg/mL (≈ 4.89 µM).
`NNC(=O)c1ccncc1` [ISONIAZID]: it took 0.03 µg/mL (≈ 0.219 µM) to inhibit growth in assay [1] (MIC).
On to `CO[C@H]1/C=C/O[C@@]2(C)Oc3c(C)c(O)c4c(O)c(c(/C=N/N5CCN(C)CC5)c(O)c4c3C2=O)NC(=O)/C(C)=C\C=C\[C@H](C)[C@H](O)[C@@H](C)[C@@H](O)[C@@H](C)[C@H](OC(C)=O)[C@@H]1C` [RIFAMPIN], for which the MIC in assay [1] was determined as 0.06 µg/mL (≈ 0.0729 µM).
In the case of `CN[C@@H]1[C@H](O[C@H]2[C@H](O[C@H]3[C@H](O)[C@@H](O)[C@H](N=C(N)N)[C@@H](O)[C@@H]3N=C(N)N)O[C@@H](C)[C@]2(O)C=O)O[C@@H](CO)[C@H](O)[C@H]1O` [STREPTOMYCIN], the MIC in [1] amounted to 1 µg/mL (≈ 1.72 µM).

What is called MIC is the lowest concentration that inhibits growth of the organism.
